Columns and labels:
[1] = Half life in male Sprague-Dawley rat administered with 2.5 mg/kg, iv; type: ADME, organism-based; set-up: dose 2.5 mg/kg, route intravenous; conditions: in vivo
Summary of the method: (§1)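 Plasma sampled predose to 48 h, counted in triplicate by liquid scintillation, no decay correction; <3× background excluded. Apparent parameters from notionally linear log-concentration phase; mean ± SD, n = 4.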

Human alphaherpesvirus 1 [2] = experiment: Inhibition of cell to cell spread of HSV1; type: functional, organism-based, Human herpesvirus 1 strain KOS; conditions: Human alphaherpesvirus 1, KOS321
Summary of the method: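 African green monkey kidney monolayers infected with HSV-1 KOS321, then 5-fold compound dilutions (0.032–20 μM) in serum-free overlay for 3 days at 37 °C. Area of 20 plaques measured from images, expressed relative to mock-treated cells. IC50 derived.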

[3] = biological target: Fibroblast growth factor 2 (Homo sapiens, UniProt P09038); experiment: Binding affinity for FGF2 by BIAcore solution affinity assay
Chain of Fibroblast growth factor 2 (P09038 143-288 limits assumed): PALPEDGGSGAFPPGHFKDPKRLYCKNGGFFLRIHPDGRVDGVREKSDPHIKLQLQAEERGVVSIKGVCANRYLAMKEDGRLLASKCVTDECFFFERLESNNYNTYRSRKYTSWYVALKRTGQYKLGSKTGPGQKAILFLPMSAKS
Summary of the method: (§2)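 Surface plasmon resonance solution affinity assay: growth factor preequilibrated with ligand in solution, then injected; specific binding after background subtraction converted to free protein concentration under mass-transport conditions. Kd derived assuming 1:1 stoichiometry; duplicates averaged where measured.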

Rattus norvegicus = experiment: Plasma concentration in male Sprague-Dawley rat administered with 2.5 mg/kg, iv; type: ADME, organism-based; set-up: dose 2.5 mg/kg, route intravenous; conditions: in vivo; summary of the method: as §1
[4] = Area under curve (0-12h) male Sprague-Dawley rat administered with 2.5 mg/kg, iv; type: ADME, organism-based; set-up: time < 12 hr, dose 2.5 mg/kg, route intravenous; conditions: in vivo; summary of the method: as §1
[5] = Clearance in male Sprague-Dawley rat administered with 2.5 mg/kg, iv; type: ADME, organism-based; set-up: dose 2.5 mg/kg, route intravenous; conditions: in vivo; summary of the method: as §1
[6] = biological target: T1, Vascular endothelial growth factor A, long form (Homo sapiens, UniProt P15692); experiment: Binding affinity for VEGF by BIAcore solution affinity assay; summary of the method: as §2
T1 sequence (P15692 whole entry): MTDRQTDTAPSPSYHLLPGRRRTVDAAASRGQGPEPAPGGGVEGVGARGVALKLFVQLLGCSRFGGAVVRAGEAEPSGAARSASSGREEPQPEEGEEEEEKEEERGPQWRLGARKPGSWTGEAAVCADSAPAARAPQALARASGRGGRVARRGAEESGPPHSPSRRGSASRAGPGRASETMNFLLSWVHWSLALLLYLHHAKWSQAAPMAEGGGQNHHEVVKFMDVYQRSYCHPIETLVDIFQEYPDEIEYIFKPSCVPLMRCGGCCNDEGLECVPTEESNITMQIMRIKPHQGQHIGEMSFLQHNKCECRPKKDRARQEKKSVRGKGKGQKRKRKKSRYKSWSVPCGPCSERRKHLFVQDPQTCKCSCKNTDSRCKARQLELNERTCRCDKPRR

[7] = Volume of distribution in male Sprague-Dawley rat administered with 2.5 mg/kg, iv; type: ADME, organism-based; set-up: dose 2.5 mg/kg, route intravenous; conditions: in vivo, read-out: Vdss; summary of the method: as §1
[8] = biological target: Fibroblast growth factor 1 (Homo sapiens, UniProt P05230); experiment: Binding affinity for FGF1 by BIAcore solution affinity assay; summary of the method: as §2
Chain of Fibroblast growth factor 1 (P05230 whole entry): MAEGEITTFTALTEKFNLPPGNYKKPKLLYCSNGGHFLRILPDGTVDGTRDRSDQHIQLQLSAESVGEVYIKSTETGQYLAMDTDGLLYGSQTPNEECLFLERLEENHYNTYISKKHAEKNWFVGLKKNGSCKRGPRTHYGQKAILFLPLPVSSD

Human alphaherpesvirus 1 [9] = experiment: Inhibition of HSV1 infection; type: functional, organism-based, Human herpesvirus 1 strain KOS; conditions: Human alphaherpesvirus 1, KOS321
Heparanase = biological target: T2, Heparanase (Homo sapiens, UniProt Q9Y251); experiment: Inhibitory activity against human platelet heparanase by Microcon ultrafiltration assay
T2 sequence (Q9Y251 whole entry): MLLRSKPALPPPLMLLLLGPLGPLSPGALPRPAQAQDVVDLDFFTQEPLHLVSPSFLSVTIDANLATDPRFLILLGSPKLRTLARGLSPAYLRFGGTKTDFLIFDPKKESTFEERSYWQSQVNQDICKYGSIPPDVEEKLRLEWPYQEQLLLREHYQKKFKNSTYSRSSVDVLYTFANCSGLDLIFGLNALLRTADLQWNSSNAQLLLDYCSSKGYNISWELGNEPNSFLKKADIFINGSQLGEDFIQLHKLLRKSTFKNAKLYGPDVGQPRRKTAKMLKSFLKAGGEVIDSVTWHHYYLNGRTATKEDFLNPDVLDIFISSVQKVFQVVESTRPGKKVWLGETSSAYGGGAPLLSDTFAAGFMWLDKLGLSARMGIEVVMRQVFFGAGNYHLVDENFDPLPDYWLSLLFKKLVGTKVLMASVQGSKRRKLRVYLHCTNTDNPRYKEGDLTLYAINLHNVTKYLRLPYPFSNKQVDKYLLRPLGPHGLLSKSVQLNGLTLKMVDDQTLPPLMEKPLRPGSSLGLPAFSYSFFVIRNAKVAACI
Summary of the method: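 Platelet-derived heparanase (100 ng) in 40 mM acetate pH 5.0, 0.1 mg/mL BSA with inhibitor, preequilibrated 10 min at 22 °C. Started with 5 μM [3H]HS, 4 h at 22 °C. Cleaved fragments separated by 10 kDa ultrafiltration and counted; activity = 4 h minus time-0 filtrate, compared with inhibitor-free control. IC50.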

| Structure (SMILES) | half-life [1] | IC50 (Human alphaherpesvirus 1 [2]) | Kd [3] | Cp (Rattus norvegicus) | AUC(0-t) at 12 h [4] | clearance [5] | Kd [6] | Vd [7] | Kd [8] | IC50 (Human alphaherpesvirus 1 [9]) | IC50 (Heparanase) |
| --- | --- | --- | --- | --- | --- | --- | --- | --- | --- | --- | --- |
| CCCCCCCCO[C@H]1O[C@H](CO)[C@@H](O)[C@H](O)[C@@H]1O[C@H]1O[C@H](CO)[C@@H](O)[C@H](O[C@H]2O[C@H](CO)[C@@H](O)[C@H](O[C@H]3O[C@H](CO)[C@@H](O)[C@H](O[C@H]4O[C@H](CO)[C@@H](O)[C@H](O)[C@@H]4O)[C@@H]3O)[C@@H]2O)[C@@H]1O | 66 min | 400 nM | 68 nM | 35600 ng/mL | 29700 ng·h/mL | 1.39 mL/min/kg | 1.7 nM | 0.0229 L | 0.144 nM | 1000 nM | 1640 nM |
| O=C(COc1ccccc1)N[C@H]1O[C@H](CO)[C@@H](O)[C@H](O)[C@@H]1O[C@H]1O[C@H](CO)[C@@H](O)[C@H](O[C@H]2O[C@H](CO)[C@@H](O)[C@H](O[C@H]3O[C@H](CO)[C@@H](O)[C@H](O[C@H]4O[C@H](CO)[C@@H](O)[C@H](O)[C@@H]4O)[C@@H]3O)[C@@H]2O)[C@@H]1O | – | 5000 nM | 112 nM | – | – | – | 7.1 nM | – | 0.66 nM | 7000 nM | 2020 nM |
| O=C(CCCC[C@@H]1SC[C@@H]2NC(=O)N[C@@H]21)NCCCCCC(=O)N[C@H]1O[C@H](CO)[C@@H](O)[C@H](O)[C@@H]1O[C@H]1O[C@H](CO)[C@@H](O)[C@H](O[C@H]2O[C@H](CO)[C@@H](O)[C@H](O[C@H]3O[C@H](CO)[C@@H](O)[C@H](O[C@H]4O[C@H](CO)[C@@H](O)[C@H](O)[C@@H]4O)[C@@H]3O)[C@@H]2O)[C@@H]1O | 47.4 min | 3000 nM | 84 nM | 14000 ng/mL | 6500 ng·h/mL | 6.33 mL/min/kg | 7.2 nM | 0.0551 L | 0.39 nM | 2000 nM | 1850 nM |
| OC[C@H]1O[C@H](O[C@@H]2[C@H](O)[C@@H](O[C@@H]3[C@H](O)[C@@H](O[C@@H]4[C@H](O)[C@@H](O[C@@H]5[C@@H](OCc6ccccc6)O[C@H](CO)[C@@H](O)[C@@H]5O)O[C@H](CO)[C@H]4O)O[C@H](CO)[C@H]3O)O[C@H](CO)[C@H]2O)[C@@H](O)[C@@H](O)[C@@H]1O | 49.8 min | 1000 nM | 86 nM | 20500 ng/mL | 12600 ng·h/mL | 3.32 mL/min/kg | 1.7 nM | 0.0384 L | 0.12 nM | 2000 nM | 1830 nM |

From ChEMBL document CHEMBL1140436, “Synthesis, biological activity, and preliminary pharmacokinetic evaluation of analogues of a phosphosulfomannan angiogenesis inhibitor (PI-88)” (J Med Chem, 2005)
